Assay results taken from ChEMBL document CHEMBL1128487, “Reduced-size antagonists of luteinizing hormone-releasing hormone active in vitro” (1995).
Square brackets hold non-standard residues; d marks the D form. Peptide text beside a SMILES is read from it. * marks the point of attachment. ξ: configuration not given here. 2Nal = N[C@@H](Cc1ccc2ccccc2c1)C(=O)O; ξLys(iPr) = CC(C)NCCCCC(N)C(=O)O; Picolinoyl = O=C(c1ccccn1)*; ξR = N=C(N)NCCCC(N)C(=O)O

Assays:
[1] = target: T1, Gonadotropin-releasing hormone receptor (Rattus norvegicus) (UniProt P30969); experiment: In vitro inhibition of LH release was determined in rat pituitary cells at a dose of 0.3 ug of analogue and 1 ng of LHRH; format: functional, cell-based; settings: Pituitary gland cell
T1 sequence (whole entry): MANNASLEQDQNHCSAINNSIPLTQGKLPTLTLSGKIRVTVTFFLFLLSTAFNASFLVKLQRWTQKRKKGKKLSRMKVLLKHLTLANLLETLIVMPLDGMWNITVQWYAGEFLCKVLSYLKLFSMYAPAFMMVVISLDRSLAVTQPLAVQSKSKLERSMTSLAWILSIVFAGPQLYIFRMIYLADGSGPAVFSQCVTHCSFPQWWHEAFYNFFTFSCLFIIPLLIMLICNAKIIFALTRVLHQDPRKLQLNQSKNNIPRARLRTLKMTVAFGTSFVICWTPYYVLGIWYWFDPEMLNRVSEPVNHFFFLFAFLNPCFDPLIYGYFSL
Outline: (§1)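 Anterior pituitaries from female Sprague-Dawley rats (240-260 g, 18 rats) were minced and dispersed in Gey's solution with trypsin, DNase I and LBBI. Cells were plated in DMEM with 0.45% glucose, 25 mM HEPES, serum, T and 100 nM dexamethasone at about 3.0 × 10^5 cells/mL and cultured 4 days at 37 °C in 8% CO2. Cells were then exposed to antagonist plus 1 ng LHRH in Gey's solution with 0.3% glucose for 2 h. LH in the medium was measured by RIA as ng/mL of RP-3.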

Rattus norvegicus [2] = experiment: In vivo anti-ovulatory activity (AOA) against LHRH was determined at a dose of 10 ug in 6 rats; format: functional
Outline: (§2)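 Female 4-day cycling rats received a single subcutaneous injection of analog in corn oil between 12 and 12:30 p.m. Ova were counted on estrus. Activity is given as the number of ovulating rats over the total rats at each dose.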

Rattus norvegicus [3] = experiment: In vivo anti-ovulatory activity (AOA) against LHRH was determined at a dose of 1000 ug in 6 rats; format: functional; outline: as §2
[4] = target: T1, Gonadotropin-releasing hormone receptor (Rattus norvegicus); experiment: In vitro antagonistic activity against LH release in rat pituitary cells for control.; format: functional, cell-based; settings: Pituitary gland cell; outline: as §1
[5] = target: T1, Gonadotropin-releasing hormone receptor (Rattus norvegicus); experiment: In vitro inhibition of LH release was determined in rat pituitary cells at a dose of 0.03 ug of analogue and 1 ng of LHRH; format: functional, cell-based; settings: Pituitary gland cell; outline: as §1
Rattus norvegicus [6] = organism: Rattus norvegicus; experiment: In vitro inhibition of LH release in rat pituitary cells at a dose of 1 ng LHRH in absence of the compound.; format: functional, Pituitary gland cell; design: unit: ng/mL; outline: as §1
Rattus norvegicus [7] = experiment: In vivo anti-ovulatory activity (AOA) against LHRH was determined at a dose of 100 ug in 6 rats; format: functional; outline: as §2
[8] = target: T1, Gonadotropin-releasing hormone receptor (Rattus norvegicus); experiment: In vitro inhibition of LH release was determined in rat pituitary cells at a dose of 0.1 ug of analogue and 1 ng of LHRH; format: functional, cell-based; settings: Pituitary gland cell; outline: as §1
[9] = target: T1, Gonadotropin-releasing hormone receptor (Rattus norvegicus); experiment: In vitro inhibition of LH release in rat pituitary cells at a dose of 1 ug of analogue and 1 ng of LHRH.; format: functional, cell-based; settings: Pituitary gland cell; outline: as §1
Rattus norvegicus [10] = experiment: In vivo anti-ovulatory activity (AOA) against LHRH was determined at a dose of 1000 ug in 9 rats; format: functional; outline: as §2
[11] = target: T1, Gonadotropin-releasing hormone receptor (Rattus norvegicus); experiment: In vitro inhibition of LH release determined in rat pituitary cells at a dose of 3 ug of analogue and 1 ng of LHRH; format: functional, cell-based; settings: Pituitary gland cell; outline: as §1
[12] = target: T1, Gonadotropin-releasing hormone receptor (Rattus norvegicus); experiment: In vitro inhibition of LH release was determined in rat pituitary cells at a dose of 100 ug of analogue and 1 ng of LHRH; format: functional, cell-based; settings: Pituitary gland cell; outline: as §1
[13] = target: T1, Gonadotropin-releasing hormone receptor (Rattus norvegicus); experiment: In vitro inhibition of LH release was determined in rat pituitary cells at a dose of 10 ug of analogue and 1 ng of LHRH; format: functional, cell-based; settings: Pituitary gland cell; outline: as §1
[14] = target: T1, Gonadotropin-releasing hormone receptor (Rattus norvegicus); experiment: In vitro inhibition of LH release was determined in rat pituitary cells at a dose of 30 ug of analogue and 1 ng of LHRH; format: functional, cell-based; settings: Pituitary gland cell; outline: as §1
Rattus norvegicus [15] = experiment: In vivo anti-ovulatory activity (AOA) against LHRH was determined at a dose of 1 ug in 6 rats; format: functional; outline: as §2

SMILES | Activity [1] | Activity [4] | Activity [5] | Activity [8] | Activity [9] | Activity [11] | Activity [12] | Activity [13] | Activity [14] | AOA (Rattus norvegicus [2]) | AOA (Rattus norvegicus [3]) | Activity (Rattus norvegicus [6]) | AOA (Rattus norvegicus [7]) | AOA (Rattus norvegicus [10]) | AOA (Rattus norvegicus [15])
CC(=O)N[C@@H](Cc1ccc2ccccc2c1)C(=O)N[C@@H](CCCCNC(=O)c1ccccn1)C(=O)NC(CCCCNC(C)C)C(=O)N1CCC[C@H]1C(N)=O (some centres not stated) (Ac-[2Nal]K(Picolinoyl)[ξLys(iPr)]P-NH2) |  | 3.5 |  |  | 186 | 150 | 118 | 144 | 128 |  |  | 153 |  |  | 
CC(=O)N[C@@H](Cc1ccc2ccccc2c1)C(=O)N[C@@H](CCCCNC(=O)c1ccccn1)C(=O)NC(CCCN=C(N)N)C(=O)N1CCC[C@H]1C(N)=O (some centres not stated) (Ac-[2Nal]K(Picolinoyl)[ξR]P-NH2) |  | 3.5 |  |  | 148 | 145 | 63 | 132 | 136 |  |  | 153 |  |  | 
CC(=O)N[C@@H](Cc1ccc2ccccc2c1)C(=O)N[C@@H](CC(C)C)C(=O)N[C@@H](CCCN=C(N)N)C(=O)N[C@@H](C)C(N)=O (Ac-[2Nal]LRA-NH2) |  | 3.5 |  |  | 145 | 136 | 49 | 116 | 87 |  |  | 155 |  |  | 
CCNC(=O)[C@@H]1CCCN1C(=O)[C@H](CCCN=C(N)N)NC(=O)[C@H](CC(C)C)NC(=O)[C@H](Cc1ccc2ccccc2c1)NC(C)=O (Ac-[2Nal]LRP-NHEt) |  | 3.1 |  |  | 148 | 120 | 9 | 88 | 25 |  |  | 145 |  |  | 
CCNC(=O)[C@@H]1CCCN1C(=O)[C@H](CCCN=C(N)N)NC(=O)[C@H](CC(C)C)NC(=O)[C@H](Cc1ccc2ccccc2c1)NC(=O)[C@H](Cc1ccc2ccccc2c1)NC(C)=O (Ac-[2Nal][2Nal]LRP-NHEt) |  | 2.3 |  |  | 145 | 158 | 98 | 147 | 122 |  |  | 156 |  |  | 
CC(=O)NC(Cc1ccc2ccccc2c1)C(=O)N[C@@H](CCCCNC(=O)c1ccccn1)C(=O)N[C@@H](CCCN=C(N)N)C(=O)NC(C)C(N)=O (single isomer, unassigned) |  | 2.3 |  |  | 147 | 145 | 8 | 75 | 26 |  |  | 156 |  |  | 
CC(=O)N[C@@H](Cc1ccc2ccccc2c1)C(=O)NC(CCCCNC(=O)c1ccccn1)C(=O)N[C@@H](CCCCNC(=O)c1ccccn1)C(=O)NC(CCCN=C(N)N)C(=O)NC(C)C(N)=O (stereo in doubt) |  | 2.3 |  |  | 145 | 158 | 64 | 142 | 105 |  |  | 156 |  |  | 

More lines, main results first:

Activity [1] | Activity [4] | Activity [5] | Activity [8] | Activity [9] | Activity [11] | Activity [12] | Activity [13] | Activity [14] | SMILES | AOA (Rattus norvegicus [2]) | AOA (Rattus norvegicus [3]) | Activity (Rattus norvegicus [6]) | AOA (Rattus norvegicus [7]) | AOA (Rattus norvegicus [10]) | AOA (Rattus norvegicus [15])
6 | 3.8 | 28 | 14 | 3 |  |  |  |  | CC(=O)N[C@H](Cc1ccc2ccccc2c1)C(=O)N[C@H](Cc1cccnc1)C(=O)N[C@@H](CO)C(=O)N[C@@H](Cc1ccc(O)cc1)C(=O)N[C@H](Cc1ccc2ccccc2c1)C(=O)N[C@@H](CC(C)C)C(=O)N[C@@H](CCCN=C(N)N)C(=O)N1CCC[C@H]1C(=O)N[C@H](C)C(N)=O | 6 | 4 | 149 | 6 |  | 
4 | 3.2 | 45 | 5 | 3 |  |  |  |  | CCNC(=O)[C@@H]1CCCN1C(=O)[C@H](CCCN=C(N)N)NC(=O)[C@H](CC(C)C)NC(=O)[C@@H](Cc1ccc2ccccc2c1)NC(=O)[C@H](Cc1ccc(O)cc1)NC(=O)[C@H](CO)NC(=O)[C@@H](Cc1ccc2ccccc2c1)NC(C)=O |  |  | 153 | 6 | 2 | 
 | 2.3 |  |  | 142 | 135 | 21 | 121 | 66 | CC(=O)N[C@@H](Cc1ccc2ccccc2c1)C(=O)N[C@@H](Cc1ccc(O)cc1)C(=O)N[C@@H](Cc1ccc2ccccc2c1)C(=O)N[C@@H](CCCN=C(N)N)C(=O)N[C@@H](C)C(N)=O (Ac-[2Nal]Y[2Nal]RA-NH2) |  |  | 156 |  |  | 
4 | 3.8 | 8 | 4 | 4 |  |  |  |  | CC(=O)NC(Cc1ccc2ccccc2c1)C(=O)N[C@@H](Cc1ccc(Cl)cc1)C(=O)N[C@@H](Cc1cccnc1)C(=O)N[C@@H](CO)C(=O)N[C@@H](Cc1ccc(O)cc1)C(=O)NC(Cc1ccc2ccccc2c1)C(=O)N[C@@H](CC(C)C)C(=O)N[C@@H](CCCN=C(N)N)C(=O)N1CCC[C@H]1C(=O)N[C@H](C)C(N)=O (stereo in doubt) | 0 |  | 149 |  |  | 5
14 | 3.8 | 39 | 29 | 6 |  |  |  |  | CC(=O)NC(Cc1ccc2ccccc2c1)C(=O)N[C@@H](Cc1ccc(Cl)cc1)C(=O)N[C@@H](CO)C(=O)N[C@@H](Cc1ccc(O)cc1)C(=O)NC(Cc1ccc2ccccc2c1)C(=O)N[C@@H](CC(C)C)C(=O)N[C@@H](CCCN=C(N)N)C(=O)N1CCC[C@H]1C(=O)N[C@H](C)C(N)=O (stereo in doubt) |  | 6 | 149 | 6 |  | 
12 | 5.3 |  | 37 | 7 | 3 |  |  |  | CC(=O)NC(Cc1ccc2ccccc2c1)C(=O)N[C@@H](CO)C(=O)N[C@@H](Cc1ccc(O)cc1)C(=O)NC(Cc1ccc2ccccc2c1)C(=O)N[C@@H](CC(C)C)C(=O)N[C@@H](CCCN=C(N)N)C(=O)N1CCC[C@H]1C(=O)N[C@H](C)C(N)=O (stereo in doubt) |  | 6 | 236 | 6 |  | 
